Beta2AR agonist – human beta-2 adrenergic receptor agonism by FAP; P07550; Am2.2-beta2AR cells, FAP receptor internalization, flow cytometry; response, % (no concentration beside the values); 340,000 compounds, 0.43% hits; AID 504454;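 active = response above a set limit, near 3 SD of response in nonfluorescent compounds, cut at about 42% in these data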
Target sequence (P07550 whole entry, looked up): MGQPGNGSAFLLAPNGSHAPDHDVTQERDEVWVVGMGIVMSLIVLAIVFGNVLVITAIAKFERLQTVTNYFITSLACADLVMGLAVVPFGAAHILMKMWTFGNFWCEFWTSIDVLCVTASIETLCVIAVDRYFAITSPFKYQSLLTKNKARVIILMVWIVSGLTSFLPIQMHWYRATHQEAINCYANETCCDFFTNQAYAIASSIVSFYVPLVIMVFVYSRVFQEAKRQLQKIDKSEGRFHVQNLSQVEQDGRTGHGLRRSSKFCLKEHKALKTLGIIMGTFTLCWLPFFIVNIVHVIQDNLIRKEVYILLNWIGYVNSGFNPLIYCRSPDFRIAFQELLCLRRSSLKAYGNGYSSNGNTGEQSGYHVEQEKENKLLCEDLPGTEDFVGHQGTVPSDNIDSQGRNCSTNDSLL
T cell HTS – T cell immune modulators affecting CD8 T cell-vesicle binding; 2C CD8+ T cell-vesicle binding, flow cytometry; stronger effect = lower value; response (vesicle binding), % at 7 µM; 330,000 compounds, 0.068% hits;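 active = response, share of CD8 T cells binding vesicles, and their 90th percentile fluorescence all below set limits, cut at about 80% in these data, passing the limit was not always enough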;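 note: values below 100% mean blocked vesicle binding to the CD8+ T cells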
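Also added: QL9-peptide-loaded Drosophila micro-vesicles bearing Ld, ICAM-1 and B7-1; Test system: purified 2C TCR transgenic mouse naive CD8+ T cells; Measured by: cytometric PE anti-B7-1 and Alexa647 anti-CD8 signals after 1% paraformaldehyde fixation; Timing: binding step 1.5 h, 37 °C, antibody labelling 20 min, ice.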
XBP1 UPR activ – activators of adaptive arm of unfolded protein response (XBP1). activation, % at 20 µM. AID 463104. CHO-XBP1 luciferase reporter, IRE1-XBP1 UPR activation, luminescence; percent of tunicamycin response, DMSO as zero. 330,000 compounds, 0.33% hits;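 active = versus positive control, 20 µM dose yields 30% or more activation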;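 note: 100% = tunicamycin at 10 µg/mL and 0% = DMSO only wells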
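Signal: luciferase luminescence; Assay system: CHO-XBP1 luciferase reporter cells; Amount: one thousand reporter cells per well; Dosing: 20 µM single concentration, DMSO 1%; Benchmarks: high control tunicamycin 10 µg/mL final, low control DMSO vehicle only; Schedule: 6 h compound exposure at 37 °C, 5% CO2; Evaluation: percent activation relative to tunicamycin reference.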
CHOP UPR activ – activators of apoptotic arm of unfolded protein response (CHOP) | CHO-CHOP luciferase reporter, UPR activation, luminescence; percent of tunicamycin response over DMSO baseline | activation, % at 10 µM | 330,000 compounds, 0.34% hits;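 active = at 10 µM dose, activation of 40% or more, normalized to positive control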;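 note: 100% = tunicamycin at 10 µg/mL and 0% = DMSO alone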
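Dosing – one dose, 10 µM in 0.5% DMSO · System – CHO-CHOP cells, stable luciferase reporter of PERK-eIF2a-CHOP signalling · Input – 500 cells/well · Control set – tunicamycin 10 µg/mL final as positive, DMSO-only wells as negative · Timing – 6 h compound treatment, 37 °C · Measure – % activation vs tunicamycin · Technique – luminescence read with Steady-Glo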
Starred values were filed as active, the others as inactive; i = inactive; x = not tested or not shown. Shown are actives, neighbours in structure and some others; about 1% of the full set was active somewhere.

SMILES | Beta2AR agonist | T cell HTS | XBP1 UPR activ | CHOP UPR activ
CN1C/C(=C/c2cccnc2)C(=O)/C(=C/c2cccnc2)C1 | 43* | 646 | x | x
O=C(NCCCCCCNC(=O)OCc1ccccc1)OCc1ccccc1 | -5 | x | x | x
CN(C)CCCNS(=O)(=O)c1ccc(N2CCC(c3ccc(Cl)cc3)=N2)cc1 | x | 505 | 75* | 8
Cc1cn(-c2cc(NC(=O)c3ccc(C)c(NC(=O)c4cccc(-c5cn[nH]c(=O)c5)c4)c3)cc(C(F)(F)F)c2)cn1 | 78* | 742 | -1 | 0
CS(=O)(=O)c1sc(C#N)c2c1C(=O)CC(c1ccccc1)C2 (stereo unspecified) | 106* | 224 | -11 | -11
C=CCOc1ccc(C2NC(=S)NC(c3ccccc3)=C2C(C)=O)cc1OC (stereo unspecified) | 0 | 27* | 7 | 18
Cc1c(C(=O)N2CCN(c3cccc(Cl)c3)CC2)cccc1[N+](=O)[O-] | 6 | 161 | -4 | -1
Clc1ccc2c(N/N=C/c3cccc(Br)c3)ccnc2c1 | 46* | 265 | x | x
CN(c1ccccc1)c1ccc(/C=C/[N+](=O)[O-])cc1 | 88* | 374 | x | x
CCN(CC)S(=O)(=O)c1ccc(Cl)c(NC(=O)COC(=O)C2CCCCC2)c1 | -3 | 0.0* | -1 | -1
Cc1nc(-c2cccnc2)sc1C(=O)N/N=C/c1ccccc1Cl | 42* | 464 | 0 | 0
O=C(CCc1ccccc1)N/N=C/c1cc(Br)ccc1O | 0 | 0.0* | 0 | 1
O=C(Nc1ccccc1Cl)N1CCn2c(nc3ccccc32)C1 | -24 | 463 | 3 | 2
Cc1ccc(-n2c(N)c(C(=O)Nc3c(C)n(C)n(-c4ccccc4)c3=O)c3nc4ccccc4nc32)cc1 | 68* | 280 | -2 | 0
Cc1ccc(C)c(OC(=O)c2cncc(Br)c2)c1 | -4 | 0.0* | 1 | 4
COc1cc(/C=C/C(=O)c2cccc([N+](=O)[O-])c2)cc(OC)c1OC | 52* | 177 | -3 | 19
O=C(N/N=C/c1ccccn1)c1cccc([N+](=O)[O-])c1 | 5 | 288 | 1 | 3
O=C(Nc1ccccc1[N+](=O)[O-])C1(c2ccccc2)CCOCC1 | 2 | i | -2 | 0
COc1ccc(S(=O)(=O)NNC(=O)c2cc3c4ccccc4n(C)c3s2)cc1 | 4 | 127 | 0 | -1
O=C(c1ccccc1)c1cc(Cl)ccc1N1C(=O)C=CC1=O | 43* | x | x | x
O=c1oc(-c2ccccc2Br)nc2ccccc12 | 2 | 53 | 15 | 5
Oc1ccc(/C=N/Nc2ccc(Cl)nn2)c(O)c1O | 92* | 130 | 0 | 0
O=C(Cc1csc(N2CCOCC2)n1)N/N=C/c1ccc(O)c(O)c1O | 46* | x | x | x
Cc1ccc(C(=O)c2oc3ccccc3c2NC(=O)c2cc(-c3ccccc3O)n[nH]2)cc1 | -2 | 354 | 19 | 3
CN(C)c1ccc(-n2cccc2/C=C/[N+](=O)[O-])cc1 | 27 | 113 | 1 | 17
SMILES | Beta2AR agonist | T cell HTS | XBP1 UPR activ | CHOP UPR activ
Cc1cc(C)cc(-n2c(N)c(C(=O)Nc3c(C)n(C)n(-c4ccccc4)c3=O)c3nc4ccccc4nc32)c1 | 11 | 257 | 1 | 10
CCOC(=O)c1c(C)oc2c(F)c(F)c(F)c(F)c2c1=O | 43* | 172 | -5 | 2
COC(=O)C1=C(O)/C(=C\c2ccc(CNC(=O)C(=O)Nc3ccc(C)c(C)c3)o2)N=C1C | 70* | 408 | 0 | 0
N#CCN1CCN(CC(=O)Nc2ccc(OCc3ccccc3)cc2)CC1 | 42* | 422 | 0 | 0
COc1ccccc1-n1c(SCC(=O)Nc2cc(C)on2)nc2c(c1=O)SCC2 | 7 | 386 | 0 | -2
O=S(=O)(/C(=C\c1ccc(C(F)(F)F)cc1)c1nc2ccccc2[nH]1)c1ccccc1 | 22 | x | x | x
S=C1CC2CCCC(C2)N1 (stereo unspecified) | -8 | x | x | x
CC(C)(C)NC(=O)N1CCN(S(=O)(=O)c2ccc3c(c2)CCC3)CC1 | -7 | 275 | 0 | 1
O=C(CCC(=O)c1ccc[nH]1)c1ccc(Cl)cc1 | -1 | 319 | 2 | 1
O=C(CN1CCOc2ccccc21)NCc1cccs1 | 5 | 213 | 0 | -1
CCN(Cc1ccccc1)S(=O)(=O)c1c(N)n(C)c(=O)n(C)c1=O | -5 | 615 | -3 | 0
O=C(CCl)N(c1ccccc1)c1c[nH]c2ccccc12 | 1 | 436 | -10 | 0

Screening data (PubChem)
